ChEMBL document CHEMBL5143667, “Identification of Aloe-derived natural products as prospective lead scaffolds for SARS-CoV-2 main protease (Mpro) inhibitors” (Bioorg Med Chem Lett, 2022)
Square brackets hold non-standard residues; d marks the D form. Peptide text beside a SMILES is read from it. * marks the point of attachment. Nle = CCCC[C@H](N)C(=O)O; Cbz = O=C(OCc1ccccc1)*

Each molecule was assayed against Replicase polyprotein 1ab (Severe acute respiratory syndrome coronavirus 2, UniProt P0DTD1) (assay: Inhibition of SARS-CoV-2 main protease expressed in Escherichia coli using DABCYL-KTSAVLQ1SGFRKM-E(EDANS)-NH2 peptide as substrate incubated for 30 mins by FRET based assay).
Outline: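 Same FRET set-up with varied inhibitor concentrations: 50 nM Mpro, 10 μM substrate, Tris-HCl/NaCl/EDTA/DTT buffer, pH 7.3, room temperature, read every 2.5 min for 1 h. Initial slopes from first 20 min, % inhibition vs DMSO. IC50 by nonlinear regression, three-parameter dose–response inhibition model. Triplicates, mean ± SD.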

Compound	IC50 [µM]
CC(=O)Cc1cc(=O)c2c(C)cc(O)c([C@@H]3O[C@H](CO)[C@@H](O)[C@H](O)[C@H]3O)c2o1	38.9
CCCCCCCCCCCCCCCc1cccc(O)c1C(=O)O [ANACARDIC ACID]	6.8
COc1cc(C)c2c(=O)cc(C[C@@H](C)O)oc2c1[C@@H]1O[C@H](CO)[C@@H](O)[C@H](O)[C@H]1OC(=O)/C=C/c1ccc(O)cc1	125
O=C1CC(=O)c2c(Cl)c(Cl)c(Cl)c(Cl)c21	138

The molecules below were run against Replicase polyprotein 1ab (Severe acute respiratory syndrome coronavirus 2) (UniProt P0DTD1) (assay: Inhibition of SARS-CoV-2 main protease expressed in Escherichia coli using DABCYL-KTSAVLQ1SGFRKM-E(EDANS)-NH2 peptide as substrate at 100 uM incubated for 30 mins by FRET based assay relative to control).
Outline: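 Started by adding substrate–inhibitor mix to enzyme. Ex 360/Em 460 nm every 2.5 min for 1 h. Initial velocity from first 20 min, substrate background subtracted, % inhibition vs DMSO control. Triplicate, mean ± SD.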

Compound	inhibition [%]
CC(=O)Cc1cc(=O)c2c(C)cc(O)c([C@@H]3O[C@H](CO)[C@@H](O)[C@H](O)[C@H]3O)c2o1	80.1
CCCCCCCCCCCCCCCc1cccc(O)c1C(=O)O [ANACARDIC ACID]	96.1
CCCC(NC(=O)C(CC(C)C)NC(=O)OCc1ccccc1)C(=O)C(=O)NCc1ccccn1 (stereo unspecified)	98.3
CCCC[C@@H](C=O)NC(=O)[C@H](CC(C)C)NC(=O)OCc1ccccc1	97.2
CC(NC(=O)[C@H](Cc1ccccc1)NC(=O)OCc1ccccc1)C(=O)CF (stereo partly specified)	90.1
CC(C)C[C@H](NC(=O)[C@H](Cc1ccccc1)C[C@@H](O)[C@H](Cc1ccccc1)NC(=O)OC(C)(C)C)C(=O)N[C@@H](Cc1ccccc1)C(N)=O	65
COc1cc(C)c2c(=O)cc(C[C@@H](C)O)oc2c1[C@@H]1O[C@H](CO)[C@@H](O)[C@H](O)[C@H]1OC(=O)/C=C/c1ccc(O)cc1	72.6
CC(C)(C)NC(=O)N[C@H](C(=O)N1C[C@H]2[C@@H]([C@H]1C(=O)NC(CC1CCC1)C(=O)C(N)=O)C2(C)C)C(C)(C)C (stereo partly specified)	97.4
Cc1coc2c1C(=O)C(=O)c1c-2ccc2c1CCCC2(C)C	53.9
CC(=O)N[C@@H](CC(C)C)C(=O)N[C@@H](CC(C)C)C(=O)N[C@H](C=O)CCCNC(=N)N	59
CC1=C(O)C(=O)C=C2C1=CC=C1[C@@]2(C)CC[C@@]2(C)[C@@H]3C[C@](C)(C(=O)O)CC[C@]3(C)CC[C@]12C	57.7
CSCC[C@@H](C=O)NC(=O)[C@H](CC(C)C)NC(=O)[C@H](CC(C)C)NC(C)=O (Ac-Leu-Leu-Met-aldehyde)	99.8
Cc1c(O)cccc1C(=O)N[C@@H](CSc1ccccc1)[C@H](O)CN1C[C@H]2CCCC[C@H]2C[C@H]1C(=O)NC(C)(C)C	56.1
Nc1ccccc1NC(=O)c1ccc(CNc2nccc(-c3cccnc3)n2)cc1	66.7
COc1cc(C)c2c(=O)cc(CC(C)=O)oc2c1[C@@H]1O[C@H](CO)[C@@H](O)[C@H](O)[C@H]1OC(=O)/C=C/c1ccc(O)cc1	60.5
CC(NC(=O)Cc1cc(F)cc(F)c1)C(=O)NC1C(=O)N(C)c2ccccc2-c2ccccc21 (stereo unspecified)	53.8
CCC[C@H](NC(=O)[C@@H]1[C@H]2CCC[C@H]2CN1C(=O)[C@@H](NC(=O)[C@@H](NC(=O)c1cnccn1)C1CCCCC1)C(C)(C)C)C(=O)C(=O)NC1CC1	88.8
CCOC(=O)C[C@H](NC(=O)[C@@H](NC(=O)[C@H](CCC(=O)OC)NC(=O)[C@H](CC(=O)OCC)NC(=O)OCc1ccccc1)C(C)C)C(=O)CF	100
Cc1cc(C(=O)CN2CCCC2)c(C)n1-c1ccc(F)cc1	54.8
C=C[C@H]1C[C@]1(NC(=O)[C@@H]1C[C@@H](Oc2ncc(OC)c3ccc(Cl)cc23)CN1C(=O)[C@@H](NC(=O)OC(C)(C)C)C(C)(C)C)C(=O)NS(=O)(=O)C1CC1	49.4
CC(C)(C)C1NC(=O)O[C@@H]2CCC[C@H]2OC/C=C/C(F)(F)c2nc3ccccc3nc2O[C@@H]2C[C@@H](C(=O)N[C@]3(C(=O)NS(=O)(=O)C4(C)CC4)C[C@H]3C(F)F)N(C2)C1=O (stereo partly specified)	51.7
CCCC[C@@H](C=O)NC(=O)[C@H](CC(C)C)NC(=O)[C@H](CC(C)C)NC(C)=O (Ac-Leu-Leu-[Nle]-aldehyde)	95.2
O=C(O)/C(S)=C/c1c[nH]c2ccc(F)cc12	71.5
CC(C)C[C@@H](C=O)NC(=O)[C@H](CC(C)C)NC(=O)[C@H](CC(C)C)NC(=O)OCc1ccccc1 (Cbz-Leu-Leu-Leu-aldehyde)	99
O=C1CC(=O)c2c(Cl)c(Cl)c(Cl)c(Cl)c21	94.2
CC(=O)O/N=C1\C(=O)N(Cc2cc(Cl)ccc2Cl)c2ccc(Cl)cc21	61.4
Cn1cc(/C=C/C(=O)c2cccc(F)c2)cc1/C=C/C(=O)NO	51.4
